Bioassay records: PubChem, several laboratories
Compounds with a hit are over-represented: about 2% of the library has one in this group of screens.
GAA850 FXN act: activators of GAA850 frataxin (FXN) promoter; hit rate 0.56% among 360,000; activation, % at 6 µM; HEK293 lucGAA850 FXN promoter luciferase reporter, 24 h; percent of 10 µM SAHA response;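 active means activation above the average of all compounds screened plus 3 SD, cutoff fixed separately per campaign, cut at about 7.5% in these data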;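 further: 0% = DMSO wells and 100% = 10 µM SAHA wells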
NR2E3 ag-1: activates human NR2E3 receptor. inhibition of corepressor binding, % at 3.98 µM. AID 602229. hit rate 0.35% among 360,000. Q9Y5X4. CHO-S Gal4-NCOR/VP16-NR2E3 two-hybrid, luciferase;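 active means inhibition above the mean of all tested compounds plus 3 SD, cut at about 70% in these data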;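 further: 0% = DMSO with NR2E3 transfected cells and 100% = cells lacking NR2E3 construct; higher means lower luciferase signal from less NR2E3 corepressor binding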
Target sequence (Q9Y5X4 whole entry, looked up, the tested form may be a part): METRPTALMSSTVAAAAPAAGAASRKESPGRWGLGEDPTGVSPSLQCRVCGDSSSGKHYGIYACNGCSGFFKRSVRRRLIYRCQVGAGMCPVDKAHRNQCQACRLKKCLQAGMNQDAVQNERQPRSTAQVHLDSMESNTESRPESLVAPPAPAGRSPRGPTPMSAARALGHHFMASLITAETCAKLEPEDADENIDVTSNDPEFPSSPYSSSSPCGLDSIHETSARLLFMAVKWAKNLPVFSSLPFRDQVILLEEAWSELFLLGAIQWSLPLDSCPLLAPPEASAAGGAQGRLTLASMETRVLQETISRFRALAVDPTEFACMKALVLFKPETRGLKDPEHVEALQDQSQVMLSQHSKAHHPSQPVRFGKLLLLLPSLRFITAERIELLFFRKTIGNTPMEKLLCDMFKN
T cell modulator: modulates CD8 T cell binding to vesicles; 2C CD8+ T cell-vesicle binding, flow cytometry; active compounds read low; response (vesicle binding), % at 7 µM; hit rate 0.068% among 330,000;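 active means response, share of CD8 T cells binding vesicles, and their 90th percentile fluorescence all below set limits, cut at about 80% in these data, passing the limit was not always enough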;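 further: values below 100% mean blocked vesicle binding to the CD8+ T cells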
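Assay system: 2C TCR transgenic mouse naive CD8+ T cells, MACS-purified | Read-out: CD8+ gate FL2 mean fluorescence as % of same-row positive control | Signal: High-throughput flow cytometry with anti-B7-1 and anti-CD8 staining | Timing: Binding step 1.5 h, 37 °C, antibody labelling 20 min, ice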
Myeloid diff 2: promotes myeloid progenitor differentiation. ER-HoxA9 myeloid progenitors, lysozyme-GFP differentiation, flow cytometry. calls only at 10 µM. hit rate 1% among 360,000. AID 624256;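 active means normalized GFP-positive differentiation at or above the plate's own cutoff, the solvent-only control mean plus 3 SD; inconclusive means no clear call, values can overlap the other calls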;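 further: cells exposed to compound for four days before flow analysis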
NR2E3 ag-2: activates human photoreceptor nuclear receptor NR2E3 | Q9Y5X4 | hit rate 0.12% among 320,000 | GST-NR2E3/biotin-RetCOR TR-FRET, 1536-well | inhibition of corepressor binding, % at 4.78 µM;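 active means percent inhibition above the cutoff of mean plus 3 SD of all tested compounds, set per screening campaign, cut at about 20% in these data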;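 further: 0% = DMSO wells and 100% = biotin wells as full block of FRET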
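Material: NR2E3–RetCOR corepressor complex / Incubation: Compound–protein incubation for 5 h at 4 °C / Dosing: compound at 4.8 µM, single dose / Detection: time-resolved FRET / Benchmarks: high control biotin, low control 0.6% DMSO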
NR2E3 ag confirm: NR2E3 agonism confirmed in two-hybrid assay | AID 624378 | hit rate 51% among 2,300 | inhibition, % at 3.98 µM | shares compounds with NR2E3 ag-1 | CHO-S mammalian two-hybrid NR2E3-NCOR, luciferase luminescence;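 active means average inhibition above a cutoff equal to the mean inhibition of all tested compounds plus one SD, cut at about 70% in these data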;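 further: 0% = DMSO in NR2E3 cells and 100% = DMSO in cells lacking NR2E3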
VP16 counter: counter-screen for NR2E3 agonists: GAL4-VP16 reporter inhibitors. shares compounds with NR2E3 ag-1. inhibition, % at 3.98 µM. hit rate 29% among 2,300. CHO-S GAL4-VP16 luciferase reporter, luminescence. AID 624379;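 active means mean inhibition above a cutoff equal to the average over all tested compounds plus one standard deviation, cut at about 70% in these data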;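 further: luciferase from a UAS reporter driven by GAL4-VP16 transactivation; 0% = DMSO with VP16-transfected cells and 100% = DMSO with cells lacking VP16; higher means less reporter light so more repression of VP16 activity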
* = called active by the depositor; i = inactive; ? = inconclusive; · = no result shown.

SMILES	GAA850 FXN act	NR2E3 ag-1	T cell modulator	Myeloid diff 2	NR2E3 ag-2	NR2E3 ag confirm	VP16 counter
Cc1cccc(CS(=O)(=O)c2nnc([C@H](Cc3ccccc3)NC(=O)OC(C)(C)C)o2)c1	4	-24	312	i	1	·	·
Cc1cc(N2CCOCC2)nc(NCc2ccccc2)n1	2	53	250	i	3	53	60
Fc1ccc(-n2nnnc2-c2cnc(-c3cccs3)nc2C(F)(F)F)cc1	-11	88*	580	i	0	92*	69
CC(C)CCNC(=O)CN(Cc1ccco1)C(=O)c1snc(C(N)=O)c1N	2	49	153	i	-2	4	7
Cc1ccccc1-c1ccc2c(c1)O[C@@H](CN(C)C(=O)Nc1ccc(C(F)(F)F)cc1)[C@H](C)CN([C@@H](C)CO)S2(=O)=O	-6	-18	·	i	·	·	·
CCOC(=O)N1CCN(S(=O)(=O)c2ccc(C(=O)Nc3sc4c(c3C(N)=O)CCN(CC)C4)cc2)CC1	2	6	483	i	1	·	·
Clc1ccccc1Cn1nnc(-c2ccccc2)n1	2	-14	198	i	1	·	·
COc1ccc(S(=O)(=O)N/N=C\c2ccc3c(c2)OCO3)c(OC)c1	-2	55	315	i	·	15	52
CCOc1cccc2cc(C(=O)NCc3ccc(OC)cc3)c(=N)oc12	0	4	202	i	1	·	·
O=[N+]([O-])c1nn(-c2ccc3c(c2)OCCO3)n(O)c1=Nc1ccccc1	-14	95*	251	i	2	83*	77*
O=S(=O)(Nc1ccc2c(c1)OCCO2)c1cccc2nsnc12	-10	52	447	i	5	-2	-7
Cc1ccc(/C=C2\SC(=S)N(CCCC(=O)Nc3cccc(C(=O)O)c3)C2=O)cc1	-5	85*	212	i	2	40	89*
Nc1ccccc1/C=C/c1ccccc1N	5	-88	·	i	·	·	·
COc1cccc(CNS(=O)(=O)c2ccc3c(c2)CC(C)N3C(=O)C2CC2)c1 (configuration not stated)	-1	61	280	i	0	56	36
CCCOC(=O)c1ccc(OCC(O)Cn2c(C)nc3ccccc32)cc1 (configuration not stated)	-4	62	·	i	·	65	70
COc1ccc(OC)c(-c2nnc3n2N=C(c2ccc(OC)c(OC)c2)CS3)c1	1	33	207	·	·	·	·
CCCC(=O)Nc1sc(C)c(C)c1C#N	-2	1	222	i	-3	·	·
CN(C)S(=O)(=O)Oc1cccc(C(=O)Nc2ccc(Cl)cc2)c1	-1	60	194	i	1	30	7
COc1ccc(NS(=O)(=O)c2ccc3oc(SC)nc3c2)cc1	-2	74*	262	i	0	53	56
COC1(OC)C(/C=C/c2ccc(C)cc2)C(C#N)(C#N)C1(OC)OC (configuration not stated)	-3	77*	166	i	-3	-31	7
Cc1ccc2nc(C)cc(C(=O)OCC(=O)Nc3cccnc3Cl)c2c1	-1	14	442	i	-1	·	·
CSc1ccc(CN(C)C(=O)c2ccc(S(=O)(=O)Nc3ccccc3)cc2)cc1	0	51	196	i	-3	-5	13
COc1cnc(-c2ccccn2)nc1Sc1ccccc1Cl	0	91*	254	i	-5	90*	25
Cc1cnc(NC(=O)CN2CCN(c3ccccn3)CC2)s1	-2	64	253	i	0	94*	16
COc1ccc(C)cc1NS(=O)(=O)c1ccc(-c2cnc(C3CC3)o2)cc1	-2	103*	i	?	-1	57	59
SMILES	GAA850 FXN act	NR2E3 ag-1	T cell modulator	Myeloid diff 2	NR2E3 ag-2	NR2E3 ag confirm	VP16 counter
Cc1[nH]n(-c2ccccc2)c(=O)c1CCOC(=O)c1cccc(C(F)(F)F)c1	-2	-11	i	i	-4	·	·
COc1ccc(NC(=O)c2ccc(-c3ccccc3)cc2)cc1NS(=O)(=O)c1ccc(F)cc1	1	69	176	i	0	-5	21
Cc1cc(C(=O)COC(=O)c2ccc(O)cc2O)c(C)n1-c1ccc(OC(F)F)cc1	0	55	·	i	·	3	25
O=C(Nc1ccc(OC(F)F)cc1)Nc1cccc(C(F)(F)F)c1	-5	57	487	i	0	24	31
CC(O)(c1cccnc1)c1nc(-c2cccc(C(F)(F)F)c2)cs1 (configuration not stated)	2	67	·	i	·	51	39
Cc1ccc(S(=O)(=O)Nc2cccc3cccnc23)c([N+](=O)[O-])c1	3	76*	443	i	1	55	22
CCCCn1c(N)c(N(CC(C)C)C(=O)CSc2nnc(C)n2-c2ccccc2)c(=O)[nH]c1=O	0	2	·	i	·	·	·
COc1ccc(N2C(=O)C3CCCN3C2c2ccc(Cl)cc2)cc1 (configuration not stated)	1	-8	236	i	2	·	·
Cc1ccc(C=C2SC(=S)N(CCCC(=O)Nc3cccc(C(=O)O)c3)C2=O)cc1	-4	73*	·	i	·	32	88*
CN(CC(=O)Nc1cccc(F)c1)C(=O)CN1C(=O)C2CC=CCC2C1=O (configuration not stated)	-1	7	434	i	-4	·	·
CCOC(=O)C1(C)CCCN1C(=O)c1ccc(C(=O)OC)cc1 (configuration not stated)	-1	-3	·	i	·	·	·
FC(F)c1nnc2ccc(Cl)nn12	1	-23	499	i	4	·	·
COc1cccc(/C=C/C(=O)OCC(=O)Nc2nnc(-c3ccccc3)o2)c1	0	-21	519	i	-1	·	·
CCC(=O)N1CCCC(C(=O)Nc2nc3ccccc3[nH]2)CC1 (configuration not stated)	2	-7	·	i	·	·	·
CC(C)Cn1c(N)c(C(=O)COC(=O)/C=C/c2ccccc2)c(=O)n(C)c1=O	-2	74*	412	i	7	26	56
CCCOC(=O)c1ccc(Oc2cn[nH]c2-c2ccc(O)cc2O)cc1	-4	58	437	i	2	4	34
